Source: PubChem
TNAP inh no acc: human TNAP enzyme inhibitors, primary screen, biochemical, luminescent, no phosphate acceptor, uHTS; inhibition, % at 20 µM; 200,000 compounds, 0.26% hits; Alkaline phosphatase, tissue-nonspecific isozyme (Homo sapiens), P05186; AID 1012, 2008; purified TNAP, CDP-star luminescence, 30 min;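 active means tissue-nonspecific alkaline phosphatase inhibition above about 50% at 20 µM in the single-dose screen, limit read from the data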;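 further: 0% = DMSO negative control and 100% = EDTA positive control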
Target sequence (P05186 whole entry, looked up): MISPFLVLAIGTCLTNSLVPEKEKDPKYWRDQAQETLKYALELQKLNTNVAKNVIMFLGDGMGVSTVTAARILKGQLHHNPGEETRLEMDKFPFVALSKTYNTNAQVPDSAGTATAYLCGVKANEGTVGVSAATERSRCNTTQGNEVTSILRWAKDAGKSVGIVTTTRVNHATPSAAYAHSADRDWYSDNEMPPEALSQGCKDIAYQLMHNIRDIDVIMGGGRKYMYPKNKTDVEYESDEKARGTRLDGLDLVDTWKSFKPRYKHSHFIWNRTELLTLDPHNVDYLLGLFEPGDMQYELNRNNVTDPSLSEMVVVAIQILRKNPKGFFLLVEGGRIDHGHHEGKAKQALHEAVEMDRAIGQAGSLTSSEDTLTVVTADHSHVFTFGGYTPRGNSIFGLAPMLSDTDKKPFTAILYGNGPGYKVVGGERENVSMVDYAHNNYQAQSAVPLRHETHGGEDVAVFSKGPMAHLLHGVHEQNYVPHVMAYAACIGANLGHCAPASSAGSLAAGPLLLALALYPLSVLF
TNAP act hiacc: TNAP activators at high phosphate acceptor level, primary screen, biochemical, luminescence, uHTS | activation factor at 20 µM | 200,000 tested, under 10 active | purified TNAP, CDP-star luminescence, 1 M DEA, 30 min; active compounds read high; 0 = EDTA background, 1 = DMSO-only activity;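 active means activation factor at least 2 at 20 µM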
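Dosing: 20 µM single point. System: human TNAP. Amount: TNAP 1/800 final. Incubation: 30 min, room temperature. Read-out: TNAP activation factor scaled between EDTA and DMSO control wells. Signal: luminescence from CDP-star hydrolysis. Medium: 1 M DEA, pH 9.8, Mg2+, Zn2+. Control set: EDTA negative control, DMSO positive control.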
RAM inhibit: inhibitors of the yeast RAM network, primary screen, dse1pr::URA3 reporter, 5-FOA selection; S. cerevisiae dse1pr::URA3 reporter, 5-FOA growth OD615, 2 d; analog-sensitive cbk1-as2 kinase mutant strain; inhibition, % at 50 µM; 190,000 compounds, 1.8% hits; AID 868, 2007;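 active means inhibition above a set limit, 3 SD over mean compound inhibition, cut at about 8.4% in these data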;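 further: 0% = DMSO-only wells with no growth and 100% = 10 µM 1-NA-PP1 full growth; inhibition rescues growth on 5-FOA so higher OD means more RAM inhibition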
TNAP inh hiacc: human TNAP enzyme inhibitors, primary screen, biochemical, luminescent, high phosphate acceptor level, uHTS; Alkaline phosphatase, tissue-nonspecific isozyme (Homo sapiens), P05186; 200,000 compounds, 0.03% hits; purified TNAP, CDP-star luminescence, 1 M DEA; inhibition, % at 20 µM;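 active means over 50% inhibition of tissue-nonspecific alkaline phosphatase at 20 µM in the single-dose screen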;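 further: plate controls were DMSO wells for no effect and EDTA-quenched wells as full inhibition for full effect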
Yeast lifespan up: compounds extending yeast replicative lifespan, primary screen, S. cerevisiae, OD615; S. cerevisiae growth with nicotinamide; deaD strain in restrictive glucose medium; inhibition of the nicotinamide effect, % at 10 µM; 130,000 compounds, 0.68% hits; AID 775, 2007;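 active means inhibition above a set limit, placed 3 SD over the median of all compounds, cut at about 26% in these data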;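 further: 0% = nicotinamide-treated wells and 100% = cells grown without nicotinamide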
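assay system = DeaD-strain S. cerevisiae | buffer or medium = restrictive glucose medium | reagent = 1.5 mM nicotinamide | compound = 10 µM single point, 0.25% DMSO | incubation = 48 h compound exposure at 30 °C, humidified | signal = OD615 measurement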
BB579 growth dn: growth inhibitors of yeast BB579 in restrictive medium, primary screen, yeast lifespan-shortening project, S. cerevisiae | OD615, 48 h | inhibition, % at 10 µM | 140,000 compounds, 0.51% hits;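 active means inhibition above a set limit, 3 SD over the mean compound inhibition, cut at about 44% in these data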
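test system = yeast BB579 (DeaD) | buffer or medium = restrictive CSMM-D medium | doses = single compound dose of 10 µM, 0.25% DMSO final | times = 4 h preincubation and 48 h exposure at 30 °C | technique = culture absorbance at 615 nm | benchmarks = amphotericin B 10 µg/mL, positive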
An asterisk follows results filed as active; x = no result given. Compounds with a hit are over-represented: about 2.8% of the library has one in this group of screens.

SMILES	TNAP inh no acc	TNAP act hiacc	RAM inhibit	TNAP inh hiacc	Yeast lifespan up	BB579 growth dn
CC(C)NC(=S)N/N=C/c1ccc2c(c1)OCCO2	-11	1	0	0	-5	-10
Cn1c(=O)c2nc(-c3ccccc3)oc2c2ccccc21	-14	1	3	-5	-23	78*
Cc1cc(OCC(=O)Nn2cnnc2)ccc1Br	-8	1	2	2	-2	-17
Cc1cccc(CN(C(=S)Nc2c(C)cccc2C)c2cccnc2)c1	-7	1	1	-3	x	x
COc1ccc(Nc2ccc(S(=O)(=O)N3CCCCCC3)cc2[N+](=O)[O-])cc1	4	0.9	7	10	-8	-29
C[n+]1ccc(CC2C(=[N+]([O-])[O-])C=Nc3ncnn32)cc1 (stereo unspecified)	3	0.9	1	8	x	x
Oc1c(I)cc(Cl)c2cccnc12	-9	1	0	-1	-9	98*
CCCCCn1c(SCCc2ccccc2)nc2c1c(=O)[nH]c(=O)n2C	-7	1.1	2	-6	-14	-47
CCCCOc1ccc(S(=O)(=O)NNC(=O)c2cc3ccccc3o2)cc1	-13	1	10*	-5	2	-24
O=C(Nc1cccc(Cl)c1)c1ccc2c(=O)n3c(nc2c1)CCCCC3	-14	1.1	-1	-6	59*	-39
CCc1noc(C)c1C(=O)Nc1nnc(C2CCCCC2)s1	14	1	1	-3	x	x
CCOC(=O)NC(=O)CSc1nnnn1-c1ccc(Cl)cc1	-1	1	1	-4	-7	-25
CCN1C(=O)/C(=C/N2CC(C)CC(C)C2)SC1=S (stereo unspecified)	-6	1	9.7*	-1	-15	-21
CC(C)(C)C1=CC(=O)C(=O)C(C(C)(C)C)=C1	-5	1	2	-2	40*	-44
COc1cc(OC)cc(C(=O)NCC(=O)N2CCCCC2)c1	-13	1	1	-4	0	-54
COc1ccccc1NC(=O)Cn1cnc2sc(C(=O)NCc3ccco3)c(C)c2c1=O	-7	1	9.4*	-4	-24	-19
CCOc1cc(C)c(S(=O)(=O)Nc2ccc(F)cc2)cc1C	-17	1	13*	-1	-18	-20
O=C(COC(=O)c1ccccc1C(=O)c1ccccc1)NCc1ccc(F)cc1	-5	1	2	-1	x	x
Cc1ccc(NC(=O)CCC(=O)OCCCC(F)(F)C(F)(F)F)cc1	-13	1.1	0	-5	-7	-18
O=C(NCC(=O)N(CC1CCCO1)C(C(=O)NC1CCCC1)c1cccnc1)c1ccco1 (stereo unspecified)	-16	1.1	0	-9	-9	7
O=C(O/N=C\c1ccc(N2CCCCC2)c([N+](=O)[O-])c1)c1ccc(Cl)cc1Cl	-1	1	10*	1	-6	-50
CCCCCC(=O)Nc1ccc(N2CCN(CC)CC2)c(Cl)c1	-8	1	0	-2	-10	-23
COc1cc(OC)cc(C(=O)NCc2ccc(-n3cccc3)cc2)c1	-22	1	11*	0	x	x
COc1ccc(C)cc1NCC(=O)Nc1ccc(C(C)(C)C)cc1	-10	1.1	2	-6	-5	-15
CCOC(=O)N1CCN(c2cc(=O)n(-c3cccc(C)c3)c(=O)[nH]2)CC1	-14	1	2	-2	x	x
SMILES	TNAP inh no acc	TNAP act hiacc	RAM inhibit	TNAP inh hiacc	Yeast lifespan up	BB579 growth dn
O=C(NC1CC1)C1=C[C@@H](c2ccc3c(c2)OCO3)C[C@@H](OCc2ccc(CO)cc2)O1	-15	1.1	2	-9	x	x
CSC1=NSC2=NC(=O)/C(=C\c3cccs3)C(=N)N12	-11	1	1	-2	43*	-5
O=CN1CCc2scc[n+]2-c2ccccc21	-5	1	0	0	x	3
CCOC(=O)C1=C(O)/C(=C/c2ccc(OCC(=O)O)c(OCC)c2)SC1=Nc1ccccc1	-5	1	10*	-3	x	x
O=C(CSCc1ccccc1Cl)NN=C1CCCCCC1	-11	1	1	-3	-17	12
CCCN(CCC)C(=O)CC(c1ccccc1)c1cc(Br)ccc1O (stereo unspecified)	-1	1	9.2*	1	1	-34
N=C1/C(=C/c2cccn2-c2ccc([N+](=O)[O-])cc2)C(=O)N=C2SC=CN12	6	0.9	10*	11	-6	-26
COc1ccc(-n2nc(C(=O)Nc3ccc4c(c3)OCO4)c3c4ccccc4n(C)c3c2=O)cc1	-11	1	x	-4	x	x
CC(=O)NCC(=O)OCC(=O)c1ccc(C)c(C)c1	-6	1	1	-2	-1	12
CCS(=O)(=O)n1nc(-c2ccco2)nc1SC	4	1.1	0	-8	-18	-19
CCN(CCn1cccn1)Cc1ccccc1OCC(O)CN1CCc2ccccc2C1 (stereo unspecified)	-8	1.1	-1	-6	x	x
CCOc1cc(NC(=O)c2cccs2)c(OCC)cc1NC(=O)c1ccccn1	-9	1	3	-1	x	x
COc1ccc(/C=N/NC(=O)c2cc(-c3cccn3C)n[nH]2)cc1OC	94*	1	1	3	0	-59
O=Cc1cn[nH]c1-c1ccccc1	75*	1	1	-3	x	x
CCCCCCOC1(c2ccccc2)OC(=O)c2ccccc21 (stereo unspecified)	-6	1	1	-2	-3	-24
Cc1nc2c3ccccc3nc(NNC(=O)CCC(=O)NCCC(C)C)n2n1	-114	1	9.2*	4	0	-18
Cc1nn(-c2ccc([N+](=O)[O-])cc2)c2c1C(c1cccc(Br)c1)N1C(=N2)C(=O)Nc2ccccc21 (stereo unspecified)	8	0.9	10*	10	10	-43
O=C(CSc1ccc([N+](=O)[O-])cc1)Nc1cccc(S(=O)(=O)Nc2ccccc2F)c1	-15	1.1	9.2*	-8	x	x
O=C1c2ccccc2C(=O)N1OCc1ccccc1	-3	0.9	1	7	72*	-7
CCCCc1oc2ccccc2c1C(=O)c1cc(I)c(OCCN(CC)CC)c(I)c1	-11	1	x	-3	-10	99*
CCOC(=O)c1cc2sccc2n1CCCN1C(=O)c2ccccc2C1=O	-7	1.1	9.0*	-6	-2	-36
